This sample holds only a part of the variants without activity.
B1: tRNA (parent)
chain: GUUCCGUUGGCGUAAUGGUAACGCGUCUCCCUCCUAAGGAGAAGACUGCGGGUUCGAGUCCCGUACGGAACG

Variants of: B1
Assay: yeast fitness relative to wild type (ratio to wild type); higher = fitter; tRNA-Arg(CCU), competitive growth, 37 C, YPD
Outline: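 Changes in genotype frequencies gave Darwinian fitness relative to wild type. Frequencies were read by 100-nucleotide paired-end sequencing of gene amplicons before and after pooled Saccharomyces cerevisiae strains, carrying tRNA-Arg(CCU) gene variants at the native locus, were competed in YPD at 37°C for 24 hours in six replicates. A genotype was kept only with ≥ 100 starting reads, and estimates < 0.5 were set to 0.5.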
In the case of U7C U47G U59A C66A A70C, the yeast fitness is reported as ≤ 0.5. U7G C30U G38A showed a yeast fitness of 0.591. U8A A37C A43U G63A gave a yeast fitness of 0.561. In the case of U8A A15U C27G A36G G38U, the yeast fitness is reported as ≤ 0.5. With U7G C29U C31U G38C A70G the yeast fitness was ≤ 0.5. For U8A A36G G67C, the yeast fitness was ≤ 0.5. For U7G A43U C61G, the yeast fitness was ≤ 0.5. Variant U8A A14U C22U has a yeast fitness of 0.592. For U8A A40U A43U A65C, the yeast fitness was ≤ 0.5. In the case of U8A A36C C62A, the yeast fitness is reported as ≤ 0.5. In the case of U7G A14U U19A C22U, the yeast fitness is reported as ≤ 0.5. For U7C U32G C49U, the yeast fitness was ≤ 0.5. In the case of U7G C29U C31U G38C, the yeast fitness is reported as ≤ 0.5. In the case of U8A A14G C24G G56A, the yeast fitness is reported as ≤ 0.5. For U7G G23C C24A C30G A36U C61U A65U, the yeast fitness was ≤ 0.5. In the case of U8A A15G C27A G67A, the yeast fitness is reported as ≤ 0.5. Variant U7G G52A has a yeast fitness of 0.723. Variant U8A A36U C55G U59C A69C has a yeast fitness of 0.794. In the case of U7G U8A U32C G51C C60U C61U C62U, the yeast fitness is reported as 0.599. For U7G C11G C34U G41A A65C, the yeast fitness was ≤ 0.5. For U7G C11G C34U G41A A65G, the yeast fitness was ≤ 0.5. Work on U8A A42C yielded a yeast fitness of 0.648. With U7G A43U C46A the yeast fitness was 0.603. In the case of U7G C31U G39A C55U G68C, the yeast fitness is reported as ≤ 0.5. U8A A15U C27G A36G gave a yeast fitness of 0.569. U7G G63A gave a yeast fitness of 0.888. In the case of U8A A15U A20C A45G, the yeast fitness is reported as ≤ 0.5. With U7G C27G U28G G52C G58C A65U A70C the yeast fitness was ≤ 0.5. With U7G G39A C66U the yeast fitness was ≤ 0.5. For U8A A14G C24G A45C C62U, the yeast fitness was ≤ 0.5. In the case of U7G A15C U16A C33G A37C C49A C61U A70U, the yeast fitness is reported as ≤ 0.5. With U7G G39A C55U U59G G68C the yeast fitness was ≤ 0.5. With U8A A40U the yeast fitness was 0.707. With U7G A15G C27U G68A the yeast fitness was ≤ 0.5. For U8A A14C G17C C24U A45U G67C, the yeast fitness was ≤ 0.5. Variant U7G G39C A70U has a yeast fitness of 0.553. For U7G A36U C60U, the yeast fitness was ≤ 0.5. Work on U7G A69U yielded a yeast fitness of 0.894. With U7G U13A A42G C66G G67C the yeast fitness was ≤ 0.5. For U8A A14G A20U G63C C66G, the yeast fitness was ≤ 0.5. With U7G C34U C60A the yeast fitness was ≤ 0.5. In the case of U7G U59G A69C, the yeast fitness is reported as ≤ 0.5. For U7G C27A A40U, the yeast fitness was ≤ 0.5. In the case of U7G A21C A42U C66U, the yeast fitness is reported as ≤ 0.5. In the case of U7G C27U G68A, the yeast fitness is reported as ≤ 0.5. U7G G38C gave a yeast fitness of 0.591. With U8A A36G G44A the yeast fitness was 0.527. For U7G C27U C33U, the yeast fitness was ≤ 0.5. For U7G C11G C30G G41C, the yeast fitness was ≤ 0.5. In the case of U7G G10C C22G, the yeast fitness is reported as ≤ 0.5. In the case of U7G A43G C60U C62U A70C, the yeast fitness is reported as ≤ 0.5. With U7G A37U A65G the yeast fitness was 0.699. For U7C U47C C62G, the yeast fitness was ≤ 0.5. With U8A A14C C31A G41C C49A G56A G67C the yeast fitness was ≤ 0.5. Variant U7G A43U U64C has a yeast fitness of 0.546. In the case of U7G A15C U16A C33G A69C, the yeast fitness is reported as ≤ 0.5. Variant U7G A14G has a yeast fitness of 0.911. Work on U7G A14C yielded a yeast fitness of 0.532. For U8A A14U G17A C27U, the yeast fitness was ≤ 0.5. U7G C29G C30U C46U showed a yeast fitness of 0.534. For U7G A15G C61U G67A, the yeast fitness was ≤ 0.5. In the case of U7C U64G, the yeast fitness is reported as 0.809. For U7G C27G U28G G68A, the yeast fitness was ≤ 0.5. U8A A14C C31A G41C C49A G56A gave a yeast fitness of 0.668. In the case of U7G C22U U26C U64G G67C, the yeast fitness is reported as ≤ 0.5. In the case of U8A A36U G68C, the yeast fitness is reported as ≤ 0.5. With U7G A14G U35G A43G C55U U59A the yeast fitness was ≤ 0.5. With U7G C60A A70C the yeast fitness was 0.551. In the case of U8A A36G A40C U47A, the yeast fitness is reported as ≤ 0.5. In the case of U7G A14U U19A C22U C60G, the yeast fitness is reported as ≤ 0.5. In the case of U7G C29A, the yeast fitness is reported as 0.649. For U7G U8G A70U, the yeast fitness was ≤ 0.5. Variant U7G U32C C46G has a yeast fitness of 0.62. With U7G C33U C55G the yeast fitness was ≤ 0.5. In the case of U7G A14G C22U G38A, the yeast fitness is reported as 0.534. With U7G C27G U28G G39C A42G the yeast fitness was ≤ 0.5. With U7G C27U C49U the yeast fitness was 0.59. Work on U7G A36U A70U yielded a yeast fitness of 0.544. For U8A A40G A42U A45U U59G G68A, the yeast fitness was ≤ 0.5. With U7G U32C the yeast fitness was 0.992. Variant U7G U32G has a yeast fitness of 0.569. In the case of U8A A15G C27A U47G G68U, the yeast fitness is reported as ≤ 0.5. With U7G G10C A43U C55U the yeast fitness was ≤ 0.5. In the case of U7G G25A, the yeast fitness is reported as 0.799. Work on U7G A57G C60U yielded a yeast fitness of 0.62. U7G G39C showed a yeast fitness of 0.632. With U7G G39A the yeast fitness was 0.874. For U7G C29G G52C A57U, the yeast fitness was ≤ 0.5. In the case of U7G C29U A36U, the yeast fitness is reported as ≤ 0.5. In the case of U7G U26C A42U C46U C66U, the yeast fitness is reported as ≤ 0.5. In the case of U7C U64G A69C, the yeast fitness is reported as 0.603. For U7C U35C G52A, the yeast fitness was ≤ 0.5. For U7G G51C, the yeast fitness was 0.644. In the case of U7C U32A U53A, the yeast fitness is reported as 0.576. With U7G C62G A69G the yeast fitness was ≤ 0.5. For U7G C22U C49G G50C C66A, the yeast fitness was ≤ 0.5. With U7G A43C the yeast fitness was 0.969. U7G A43C U64A showed a yeast fitness of 0.682. For U8A A42U A43U, the yeast fitness was 0.58. For U7G C34G, the yeast fitness was 0.649. For U7G C34U, the yeast fitness was 0.588. For U7G C30U C60U A69C, the yeast fitness was 0.576. In the case of U7G A21C U26C G44C, the yeast fitness is reported as ≤ 0.5. With U7G C34G A36C the yeast fitness was 0.525. U7C U54C C55G showed a yeast fitness of 0.655. For U8A A14U G17A G25A, the yeast fitness was ≤ 0.5. For U7G A21C G39C C49A G51A, the yeast fitness was ≤ 0.5. Work on U7C U32C U53C yielded a yeast fitness of 0.536. For U8A A15C G18C C49U C62U, the yeast fitness was ≤ 0.5. In the case of U7G A21C G44C G58C, the yeast fitness is reported as ≤ 0.5. With U7G A57G G68U the yeast fitness was ≤ 0.5. With U7G G10C C22G C55A the yeast fitness was ≤ 0.5. For U7G U19C U64C, the yeast fitness was 0.954. U7C U59A showed a yeast fitness of 0.765. For U7G A36C G41A U53C, the yeast fitness was ≤ 0.5. U7G A20G U47A C61A showed a yeast fitness of 0.597. In the case of U7G C11G C34U G41A A70U, the yeast fitness is reported as ≤ 0.5. Variant U7G G67A has a yeast fitness of 0.826. With U8A A15C U26A C33A C61A U64A the yeast fitness was ≤ 0.5. U7G G10A C11G C27U A40U showed a yeast fitness of 0.538. With U8A A14G G39C the yeast fitness was ≤ 0.5. Work on U7G U26C C31A G38C yielded a yeast fitness of 0.561. For U7G A21C G50A U64C, the yeast fitness was ≤ 0.5. For U7G A40C U47A, the yeast fitness was ≤ 0.5. For U7G A37U C46G, the yeast fitness was ≤ 0.5. U7G U32C A65G gave a yeast fitness of 0.795. In the case of U7G C34A G44C G51A, the yeast fitness is reported as ≤ 0.5. With U7G G56C C60U G67C the yeast fitness was ≤ 0.5. For U7G G41C G58C U59C, the yeast fitness was ≤ 0.5. With U8A A37C U53C the yeast fitness was 0.545. With U7G C30U G50C the yeast fitness was ≤ 0.5. For U7G A15G C33G A69U, the yeast fitness was ≤ 0.5. For U7G A42U, the yeast fitness was 0.683. U7G C29A C30A U54A A57G U64A gave a yeast fitness of 0.561. For U8A A20U G56A G67A, the yeast fitness was ≤ 0.5. With U7G A15C C24U U32C A43G G51A U54C G67C the yeast fitness was ≤ 0.5. With U7G U8A A14G C62U A65U the yeast fitness was ≤ 0.5. For U8A A42U U59A, the yeast fitness was ≤ 0.5. With U7G G50C G67C the yeast fitness was ≤ 0.5. Work on U7G U8C C11G C34U G41A yielded a yeast fitness of 0.547. For U7G C31U U47C, the yeast fitness was 0.536. For U7G A21C G44C C66U, the yeast fitness was ≤ 0.5. In the case of U8A A20C A42U, the yeast fitness is reported as ≤ 0.5. U7G C30A G48A showed a yeast fitness of 0.673. With U7G A43C G58C the yeast fitness was 0.648. For U7G A15G A21C, the yeast fitness was ≤ 0.5. For U7G U32C A40G, the yeast fitness was 0.559. For U7G G23U C27G U28G C60A, the yeast fitness was ≤ 0.5. For U8A A15U A21G C34A A37G, the yeast fitness was 0.51. For U7G C27G U32C U35C A36G U53A G56A, the yeast fitness was ≤ 0.5. For U7G G9A C31G A36G G68C, the yeast fitness was ≤ 0.5. Work on U7G A70C yielded a yeast fitness of 0.972. Variant U7G G10C C29A C55U A69U has a yeast fitness of 0.534. U7G C29G C46U gave a yeast fitness of 0.546. For U7G U26C A43G C49U, the yeast fitness was ≤ 0.5. Work on U7G A14G U64A yielded a yeast fitness of 0.527. Work on U8A A15C G18C yielded a yeast fitness of 0.575. With U8A A21G C24A C30A A45U C49A A65U the yeast fitness was ≤ 0.5. With U7G C11G C34U A36G G41A A65G the yeast fitness was ≤ 0.5. Work on U7G A40U A43U G44A A45U U53A yielded a yeast fitness of 0.61. In the case of U7G C29G U35C C46U, the yeast fitness is reported as ≤ 0.5. With U7G G9A C31G A36G C62U the yeast fitness was ≤ 0.5. In the case of U7G A20C A70G, the yeast fitness is reported as ≤ 0.5. With U7G U47A C61A the yeast fitness was 0.781. In the case of U7G G9A C30G G51C, the yeast fitness is reported as ≤ 0.5. In the case of U7G C11G A21G C34U G41A, the yeast fitness is reported as ≤ 0.5. U7G A14U U53A showed a yeast fitness of 0.554.

— the RNAGym collection of RNA variant scans (doi:10.1126/science.aae0568)
